pIC50: −log10 of the molar value.
Columns and labels:
[1] = biological target: Epidermal growth factor receptor (Homo sapiens, UniProt P00533, L858R/T790M); test: Inhibition of human recombinant cytoplasmic GST-tagged EGFR T790M/L858R double mutant (668 to 1210 residues) expressed in baculovirus using TK-substrate-biotin preincubated for 15 mins followed by substrate addition measured after 60 mins by FRET-based Z'-Lyte assay
[2] = biological target: Epidermal growth factor receptor (Homo sapiens, UniProt P00533); test: Inhibition of human recombinant cytoplasmic GST-tagged EGFR (668 to 1210 residues) expressed in baculovirus using TK-substrate-biotin preincubated for 15 mins followed by substrate addition measured after 60 mins by FRET-based Z'-Lyte assay; settings: for pIC50: read-out: IC50
Homo sapiens = species on record: Homo sapiens; test: Selectivity ratio of IC50 for human recombinant cytoplasmic GST-tagged EGFR (668 to 1210 residues) to IC50 for human recombinant cytoplasmic GST-tagged EGFR T790M/L858R double mutant (668 to 1210 residues)
In short: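 HTRF kinase assay on wild-type EGFR and the T790M/L858R mutant, with TK-substrate-biotin, ATP, 1 mM DTT, 1 mM MnCl2 and 5 mM MgCl2. Serially diluted compounds in 1% DMSO were preincubated with kinase for 15 min. The reaction was started with ATP plus substrate, run 60 min at room temperature, then stopped with Strep-XL665/TK Ab-Cryptate and read after 1 h. Run in duplicate, at least three independent IC50 determinations.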

[3] = biological target: Epidermal growth factor receptor (Homo sapiens, UniProt P00533, L858R); test: Inhibition of human recombinant cytoplasmic GST-tagged EGFR L858R mutant expressed in baculovirus using TK-substrate-biotin preincubated for 15 mins followed by substrate addition measured after 60 mins by FRET-based Z'-Lyte assay
NCI-H1975 = test: Antiproliferative activity against human NCI-H1975 cells harboring EGFR L858R/T790M double mutant; assay type: functional, cell-based
In short: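 A431 was grown in EMEM with 10% FBS; HCC827 and NCI-H1975 were grown in RPMI-1640 with 10% FBS. Cell viability experiments were repeated at least three times.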

HCC827 = test: Antiproliferative activity against human HCC827 cells harboring EGFR E746-A750 deletion mutant; assay type: functional, cell-based
A-431 = test: Antiproliferative activity against human A431 cells harboring wild-type EGFR; assay type: functional, cell-based
[4] = Half life in dog liver microsomes; assay type: ADME, Canis lupus familiaris, microsome
[5] = Intrinsic clearance in rat hepatocytes assessed per million cells; assay type: ADME, cell-based, Hepatocyte
[6] = Intrinsic clearance in rat liver microsomes; assay type: ADME, microsome; settings: read-out: CLH
[7] = Oral bioavailability in Sprague-Dawley rat at 10 mg/kg administered via gavage after 24 hrs by LC-MS/MS analysis; assay type: ADME, organism-based; settings: in vivo
In short: (§1)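 Male Sprague-Dawley rats (200-240 g) received 1 mg/kg by tail-vein injection in 2% DMSO, 20% PEG400 and 78% buffered saline, or 10 mg/kg by oral gavage in 0.5% methylcellulose. Orbital sinus blood was drawn into heparinized tubes at 2, 5, 15 and 30 min and at 1, 2, 4, 8, 12 and 24 h, then centrifuged. Plasma was measured by LC/MS/MS in SRM mode, with non-compartmental analysis.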

[8] = Half life in human hepatocytes; assay type: ADME, cell-based, Hepatocyte
[9] = Half life in rat liver microsomes; assay type: ADME, microsome
[10] = Cmax in Sprague-Dawley rat at 10 mg/kg, po administered via gavage after 24 hrs by LC-MS/MS analysis; assay type: ADME, organism-based; parameters: dose 10 mg/kg, route oral; settings: in vivo; in short: as §1
[11] = Intrinsic clearance in dog liver microsomes; assay type: ADME, Canis lupus familiaris, microsome; settings: read-out: CLH
[12] = Half life in Sprague-Dawley rat at 1 mg/kg, iv by LC-MS/MS analysis; assay type: ADME, organism-based; settings: in vivo
In short: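 Male Sprague-Dawley rats (200-240 g) were dosed either by tail vein at 1 mg/kg in 2% DMSO/20% PEG400/78% buffered saline or by oral gavage at 10 mg/kg in 0.5% methylcellulose. Blood was drawn by orbital sinus puncture at 2 min to 24 h into heparin, and plasma was analysed by LC/MS/MS in SRM mode. Parameters came from non-compartmental analysis.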

[13] = MRT in Sprague-Dawley rat at 1 mg/kg, iv by LC-MS/MS analysis; assay type: ADME, organism-based; settings: in vivo; in short: as §1
[14] = Half life in rat hepatocytes; assay type: ADME, cell-based, Hepatocyte
[15] = Half life in mouse liver microsomes; assay type: ADME, microsome
[16] = Half life in monkey liver microsomes; assay type: ADME, Macaca mulatta, microsome; settings: rhesus monkey
[17] = Intrinsic clearance in monkey liver microsomes; assay type: ADME, Macaca mulatta, microsome; settings: rhesus monkey, read-out: CLH
[18] = Tmax in Sprague-Dawley rat at 10 mg/kg, po administered via gavage by LC-MS/MS analysis; assay type: ADME, organism-based; settings: in vivo; in short: as §1
[19] = MRT in Sprague-Dawley rat at 10 mg/kg, po administered via gavage by LC-MS/MS analysis; assay type: ADME, organism-based; settings: in vivo; in short: as §1
[20] = Intrinsic clearance in mouse liver microsomes; assay type: ADME, microsome; settings: read-out: CLH
[21] = Clearance in Sprague-Dawley rat at 1 mg/kg, iv after 24 hrs by LC-MS/MS analysis; assay type: ADME, organism-based; settings: in vivo; in short: as §1

Sequence of Epidermal growth factor receptor (Homo sapiens, UniProt P00533, L858R) (P00533 25-1210 L858R limits assumed): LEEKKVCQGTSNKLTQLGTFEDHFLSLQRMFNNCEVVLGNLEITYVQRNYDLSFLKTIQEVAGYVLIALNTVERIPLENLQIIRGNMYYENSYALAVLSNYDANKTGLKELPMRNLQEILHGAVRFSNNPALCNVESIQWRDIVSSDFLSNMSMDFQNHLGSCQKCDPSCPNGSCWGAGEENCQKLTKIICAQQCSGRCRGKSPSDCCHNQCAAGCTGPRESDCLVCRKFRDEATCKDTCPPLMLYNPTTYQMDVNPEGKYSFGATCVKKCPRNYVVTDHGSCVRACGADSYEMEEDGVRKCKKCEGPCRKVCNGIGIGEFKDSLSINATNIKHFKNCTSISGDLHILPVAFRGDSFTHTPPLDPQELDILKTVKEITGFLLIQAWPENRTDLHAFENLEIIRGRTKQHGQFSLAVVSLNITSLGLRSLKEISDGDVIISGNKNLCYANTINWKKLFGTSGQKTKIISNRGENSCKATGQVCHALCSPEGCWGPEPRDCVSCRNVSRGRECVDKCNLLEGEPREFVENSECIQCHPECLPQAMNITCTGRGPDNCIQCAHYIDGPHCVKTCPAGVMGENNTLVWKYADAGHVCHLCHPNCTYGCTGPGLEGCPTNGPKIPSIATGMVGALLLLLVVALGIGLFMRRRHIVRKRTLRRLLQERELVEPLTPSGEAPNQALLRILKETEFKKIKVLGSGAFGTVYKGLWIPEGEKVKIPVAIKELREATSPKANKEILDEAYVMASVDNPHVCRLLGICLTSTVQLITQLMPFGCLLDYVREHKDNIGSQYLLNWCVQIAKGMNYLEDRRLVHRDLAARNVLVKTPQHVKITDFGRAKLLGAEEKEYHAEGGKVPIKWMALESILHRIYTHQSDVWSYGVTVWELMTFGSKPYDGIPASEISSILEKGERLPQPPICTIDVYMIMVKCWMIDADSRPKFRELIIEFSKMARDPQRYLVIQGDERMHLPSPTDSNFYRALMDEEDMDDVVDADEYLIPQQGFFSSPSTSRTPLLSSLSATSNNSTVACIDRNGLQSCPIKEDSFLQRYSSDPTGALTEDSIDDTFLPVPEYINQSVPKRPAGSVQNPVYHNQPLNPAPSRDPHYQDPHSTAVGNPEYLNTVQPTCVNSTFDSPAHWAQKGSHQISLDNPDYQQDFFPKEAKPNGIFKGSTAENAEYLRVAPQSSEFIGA
Sequence of Epidermal growth factor receptor (Homo sapiens, UniProt P00533) (P00533 whole entry, the tested form may be a part): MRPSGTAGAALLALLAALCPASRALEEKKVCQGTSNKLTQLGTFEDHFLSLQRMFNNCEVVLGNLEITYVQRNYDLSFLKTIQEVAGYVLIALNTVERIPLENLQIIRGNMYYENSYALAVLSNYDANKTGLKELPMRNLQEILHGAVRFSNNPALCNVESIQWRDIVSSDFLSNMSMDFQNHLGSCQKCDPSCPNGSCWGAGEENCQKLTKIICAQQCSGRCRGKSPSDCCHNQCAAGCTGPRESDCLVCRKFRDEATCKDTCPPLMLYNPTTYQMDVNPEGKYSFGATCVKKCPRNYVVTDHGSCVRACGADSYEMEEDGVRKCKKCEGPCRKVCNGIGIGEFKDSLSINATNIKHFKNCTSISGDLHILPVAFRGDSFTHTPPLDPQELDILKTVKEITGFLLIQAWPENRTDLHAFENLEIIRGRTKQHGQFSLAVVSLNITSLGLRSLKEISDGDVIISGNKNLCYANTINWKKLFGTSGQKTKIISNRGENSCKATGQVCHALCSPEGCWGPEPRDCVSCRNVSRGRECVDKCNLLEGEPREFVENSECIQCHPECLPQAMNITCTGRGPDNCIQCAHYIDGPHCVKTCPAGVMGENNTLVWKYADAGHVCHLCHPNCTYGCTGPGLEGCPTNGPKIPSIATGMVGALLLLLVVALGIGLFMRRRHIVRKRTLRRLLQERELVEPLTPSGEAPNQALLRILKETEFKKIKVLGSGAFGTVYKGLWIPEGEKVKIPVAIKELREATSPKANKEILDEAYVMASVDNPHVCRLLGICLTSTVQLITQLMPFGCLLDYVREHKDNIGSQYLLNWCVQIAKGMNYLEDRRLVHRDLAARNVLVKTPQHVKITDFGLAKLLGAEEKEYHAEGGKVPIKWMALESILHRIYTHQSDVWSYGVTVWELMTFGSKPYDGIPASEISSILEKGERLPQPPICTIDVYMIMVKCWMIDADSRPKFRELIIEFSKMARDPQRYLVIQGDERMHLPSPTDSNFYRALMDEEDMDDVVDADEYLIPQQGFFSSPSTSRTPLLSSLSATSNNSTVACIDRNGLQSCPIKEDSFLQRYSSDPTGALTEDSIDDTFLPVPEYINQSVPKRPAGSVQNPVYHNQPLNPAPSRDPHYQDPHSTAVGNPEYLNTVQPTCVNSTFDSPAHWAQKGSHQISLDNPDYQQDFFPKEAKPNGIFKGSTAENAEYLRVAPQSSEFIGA
Sequence of Epidermal growth factor receptor (Homo sapiens, UniProt P00533, L858R/T790M) (P00533 25-1210 T790M/L858R limits assumed): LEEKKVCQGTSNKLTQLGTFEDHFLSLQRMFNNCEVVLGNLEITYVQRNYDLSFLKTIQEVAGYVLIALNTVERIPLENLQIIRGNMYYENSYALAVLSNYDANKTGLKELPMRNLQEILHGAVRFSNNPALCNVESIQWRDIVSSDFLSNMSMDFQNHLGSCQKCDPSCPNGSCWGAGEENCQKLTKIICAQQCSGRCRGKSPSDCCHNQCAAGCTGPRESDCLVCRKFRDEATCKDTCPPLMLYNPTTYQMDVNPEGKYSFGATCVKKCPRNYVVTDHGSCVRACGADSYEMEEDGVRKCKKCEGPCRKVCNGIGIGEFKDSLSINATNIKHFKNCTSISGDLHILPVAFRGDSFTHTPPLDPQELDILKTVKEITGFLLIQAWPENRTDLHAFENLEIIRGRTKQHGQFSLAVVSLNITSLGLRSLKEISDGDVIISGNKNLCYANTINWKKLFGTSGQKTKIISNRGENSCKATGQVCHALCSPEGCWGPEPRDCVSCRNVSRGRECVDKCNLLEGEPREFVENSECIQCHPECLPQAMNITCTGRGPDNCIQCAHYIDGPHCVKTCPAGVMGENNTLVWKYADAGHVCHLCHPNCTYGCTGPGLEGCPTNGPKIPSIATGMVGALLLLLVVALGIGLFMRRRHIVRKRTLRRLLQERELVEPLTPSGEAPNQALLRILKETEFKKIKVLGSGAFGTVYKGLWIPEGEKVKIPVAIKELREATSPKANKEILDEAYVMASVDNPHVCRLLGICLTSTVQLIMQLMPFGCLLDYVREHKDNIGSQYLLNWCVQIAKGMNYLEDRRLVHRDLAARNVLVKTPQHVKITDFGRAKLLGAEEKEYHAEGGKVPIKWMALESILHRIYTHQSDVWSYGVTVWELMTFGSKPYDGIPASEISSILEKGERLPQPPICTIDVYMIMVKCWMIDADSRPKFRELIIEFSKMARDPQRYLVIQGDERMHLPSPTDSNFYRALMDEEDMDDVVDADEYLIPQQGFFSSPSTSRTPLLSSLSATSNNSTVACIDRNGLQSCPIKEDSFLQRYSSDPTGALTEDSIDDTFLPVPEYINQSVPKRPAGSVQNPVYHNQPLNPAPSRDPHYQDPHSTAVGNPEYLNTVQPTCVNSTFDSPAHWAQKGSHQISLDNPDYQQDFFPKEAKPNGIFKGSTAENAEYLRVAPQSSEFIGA

Row | SMILES | pIC50 [1] | pIC50 [2] | Ratio IC50 (Homo sapiens) | pIC50 [3] | pIC50 (NCI-H1975) | pIC50 (HCC827) | pIC50 (A-431) | other results
1 | C=CC(=O)Nc1cc(Nc2nccc(-c3cn4c5c(cccc35)CCC4)n2)c(OC)cc1N1CCN(C)CC1 | 7.26 | 6.06 | 15.8 | 7.19 |  |  |  | 
2 | C=CC(=O)Nc1cc(Nc2nccc(-c3cn4c5c(cccc35)CCC4)n2)c(OC)cc1N(C)CC(=O)N(C)C | 6.56 | < 6.00 | > 3.6 | 6.30 |  |  |  | 
3 | C=CC(=O)Nc1cc(Nc2nccc(-c3cn4c5c(cccc35)CCC4)n2)c(OC)cc1N(C)CCN(C)C(C)=O | 6.73 | < 6.00 | > 5.3 | 6.41 |  |  |  | 
4 | C=CC(=O)Nc1cc(Nc2nccc(-c3cn4c5c(cccc35)CCC4)n2)c(OC)cc1N1CC(CCN(C)C)C1 | 7.93 | 6.60 | 21.3 | 7.84 |  |  |  | 
5 | C=CC(=O)Nc1cc(Nc2nccc(-c3cn4c5c(cccc35)CCC4)n2)c(OC)cc1N1CC(N(C)C)C1 | 8.31 | 7.19 |  | 7.87 | 6.84 | 7.01 | 5.95 | 
6 | C=CC(=O)Nc1cc(Nc2nc(OC)cc(-c3cn(C)c4ccccc34)n2)c(OC)cc1N(C)CCN(C)C | 7.89 | 6.16 |  | 6.81 | 6.49 | 5.93 | < 5.00 | 
7 | C=CC(=O)Nc1cc(Nc2nccc(-c3cn4c5c(cccc35)CCC4)n2)c(OC)cc1N(C)CCO | 7.46 | 6.08 | 24.1 | 6.72 |  |  |  | 
8 | C=CC(=O)Nc1cc(Nc2cc(-c3cn(C)c4ccccc34)nc(C)n2)c(OC)cc1N(C)CCN(C)C | 7.22 | 6.72 | 3.2 | 7.33 |  |  |  | 
9 | C=CC(=O)Nc1cc(Nc2nccc(-c3cn4c5c(cccc35)CCC4)n2)c(OC)cc1N1CCC(CN(C)C)C1 (stereo unspecified) | 8.72 | 8.06 |  | 8.40 | 7.00 | 7.14 | 6.29 | 
10 | C=CC(=O)Nc1cc(Nc2ncnc(-c3cn(C)c4ccccc34)c2OC)c(OC)cc1N(C)CCN(C)C | 6.67 | 6.65 | 1 | 7.26 |  |  |  | 
11 | C=CC(=O)Nc1cc(Nc2cc(-c3cn(C)c4ccccc34)nc(OC)n2)c(OC)cc1N(C)CCN(C)C | 7.96 | 6.20 |  | 6.91 | 6.68 | 6.03 | < 5.00 | 
12 | C=CC(=O)Nc1cc(Nc2ncnc(-c3cn(C)c4ccccc34)c2F)c(OC)cc1N(C)CCN(C)C | 7.02 | 7.49 | 0.34 | 8.00 |  |  |  | 
13 | C=CC(=O)Nc1cc(Nc2nccc(-c3cn4c5c(cccc35)CCC4)n2)c(OC)cc1N1CC(CN(C)C)C1 | 8.17 | 6.69 |  | 7.94 | 6.78 | 6.54 | 5.83 | 
14 | C=CC(=O)Nc1cc(Nc2nccc(-n3cc(C)c4ccccc43)n2)c(OC)cc1N(C)CCN(C)C | 6.54 | 6.15 | 2.5 | 6.73 |  |  |  | 
15 | C=CC(=O)Nc1cc(Nc2cc(-c3cn4c5c(cccc35)CCC4)nc(OC)n2)c(OC)cc1N(C)CCN(C)C | 7.66 | 6.27 |  | 6.74 |  |  |  | 
16 | C=CC(=O)Nc1cc(Nc2nccc(-n3ncc4ccccc43)n2)c(OC)cc1N(C)CCN(C)C | < 6.22 |  |  | < 6.22 |  |  |  | IC50 [2]: Not Active
17 | C=CC(=O)Nc1cc(Nc2cc(-c3cn(C)c4ccccc34)ncn2)c(OC)cc1N(C)CCN(C)C | 8.80 | 8.64 |  | 8.66 | 7.47 | 7.79 | 6.89 | 
18 | C=CC(=O)Nc1cc(Nc2nccc(-c3cn4c5c(cccc35)CCC4)n2)c(OC)cc1N1CCNC(=O)C1 | 5.91 |  |  | 6.37 |  |  |  | IC50 [2]: Not Active
19 | C=CC(=O)Nc1cc(Nc2cc(-c3cn4c5c(cccc35)CCC4)ncn2)c(OC)cc1N(C)CCN(C)C | 8.59 | 8.51 |  | 8.92 | 7.42 | 7.61 | 6.91 | 
20 | C=CC(=O)Nc1cc(Nc2nccc(-c3cn(C)c4ccccc34)n2)c(OC)cc1N(C)CCN(C)C [OSIMERTINIB] |  |  |  |  | […] |  |  | half-life [4]: 0.35 h; CLH [5]: […]; CLint scaled [6]: […]; bioavailability [7]: […]; half-life [8]: […]; half-life [9]: 1.04 h; Cmax [10]: […]; CLint scaled [11]: […]; half-life [12]: […]; MRT [13]: […]; half-life [14]: 0.963 h; half-life [15]: […]; half-life [16]: […]; CLint scaled [17]: […]; Tmax [18]: […]; MRT [19]: […]; CLint scaled [20]: […]; clearance [21]: […]
